# Source: PubChem BioAssay
# An excerpt weighted towards active compounds, which were near 1.9% of everything screened.
# GAA850 FXN act: frataxin GAA850 promoter activation | HEK293 lucGAA850 FXN promoter luciferase reporter, 24 h; percent of 10 µM SAHA response | activation, % at 6 µM | actives 0.56% (n = 360,000);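 active = activation above the average of all compounds screened plus 3 SD, cutoff fixed separately per campaign, cut at about 7.5% in these data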;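 also: 0% = DMSO wells and 100% = 10 µM SAHA wells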
# ABHD5-PLIN5 inh: ABHD5-PLIN5 protein interaction inhibition. Split G. princeps luciferase complementation, luminescence, 4 h. AID 602281. inhibition, % at 4 µM. actives 0.78% (n = 360,000). Q00G26+Q8WTS1;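 active = inhibition above the mean inhibition across every tested compound plus 3 SD, cut at about 22% in these data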;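 also: 0% = DMSO only wells and the 100% control is not disclosed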
# Target sequence (Q00G26 whole entry, looked up): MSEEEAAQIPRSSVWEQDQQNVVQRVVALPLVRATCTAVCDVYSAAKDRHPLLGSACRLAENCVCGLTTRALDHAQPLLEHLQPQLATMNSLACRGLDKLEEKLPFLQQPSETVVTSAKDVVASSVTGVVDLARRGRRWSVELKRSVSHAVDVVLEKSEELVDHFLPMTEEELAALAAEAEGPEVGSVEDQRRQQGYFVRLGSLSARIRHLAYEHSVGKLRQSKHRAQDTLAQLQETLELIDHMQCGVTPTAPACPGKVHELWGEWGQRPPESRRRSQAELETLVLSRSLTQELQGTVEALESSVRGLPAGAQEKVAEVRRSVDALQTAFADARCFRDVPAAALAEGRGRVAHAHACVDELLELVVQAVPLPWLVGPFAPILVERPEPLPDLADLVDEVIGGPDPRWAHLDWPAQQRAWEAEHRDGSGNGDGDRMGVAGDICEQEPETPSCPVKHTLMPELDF
# Target sequence (Q8WTS1 whole entry, looked up): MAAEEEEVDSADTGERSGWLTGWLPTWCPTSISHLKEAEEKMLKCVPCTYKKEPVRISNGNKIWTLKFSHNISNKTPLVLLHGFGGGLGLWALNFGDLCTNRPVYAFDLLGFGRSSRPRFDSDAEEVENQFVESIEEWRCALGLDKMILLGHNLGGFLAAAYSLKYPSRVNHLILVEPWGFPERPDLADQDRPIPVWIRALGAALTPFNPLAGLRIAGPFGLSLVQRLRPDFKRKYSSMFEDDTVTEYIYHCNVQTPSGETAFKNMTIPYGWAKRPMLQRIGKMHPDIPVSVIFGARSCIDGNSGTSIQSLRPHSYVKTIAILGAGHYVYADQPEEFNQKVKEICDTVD
# Rad51 HR inh: blocks human Rad51 in homologous recombination; hRad51 DNA strand exchange, fluorescence dequenching; inhibition, % at 10 µM; actives 0.085% (n = 200,000); AID 1385;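 active = inhibition above 40% at the single screening dose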;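 also: 0% = DMSO control wells and 100% = blanks with heterologous ssDNA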
#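 material = hRad51 filaments on single-stranded DNA | timing = filaments 15 min 37 °C, then compound 30 min | signal = FRET fluorescence dequenching, excitation 485 nm, emission 520 nm | benchmarks = control wells and blank wells on each plate | evaluation = percent inhibition relative to plate controls and blanks | compound = 10 µM final, single point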
# HIF act: HIF pathway transcriptional activation; U2OS HRE-luciferase reporter, luminescence; normalized: DMSO 0%, desferrioxamine 100%; activation, % at 7.5 µM (by protocol); actives 0.32% (n = 300,000);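 active = mean activation of at least 10% of the iron chelator positive control signal, with at least half of replicates also reaching 10%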
# TAG inh: triacylglycerol accumulation inhibition; AID 651582; actives 0.66% (n = 230,000); H9c2 cells, Nile Red lipid (TAG) fluorescence; cells loaded with 200 µM oleic acid; inhibition, % at 12.5 µM;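 active = pattern-corrected inhibition of lipid staining of at least 50% with the nuclear-stain viability signal not falling by more than 50%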;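 also: 0% = DMSO wells and 100% = triacsin C control wells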
# Hsp70 activator: transcriptional activators of Hsp70; actives 0.04% (n = 200,000); activation, % at 10 µM; HeLa Hsp70 promoter luciferase reporter, luminescence; scaled: vehicle 0, proteasome-inhibitor control 100%;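 active = activation above the mean across all tested compounds plus 3 SD, cutoff set per campaign, cut at about 5.5% in these data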;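 also: 100% = MG132 at 30 µM as the positive control and 0% = DMSO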
# GAA30 FXN cntr: counter-screen for GAA850 frataxin promoter activators: GAA30 promoter activation | shares compounds with GAA850 FXN act | HEK293 lucGAA30 FXN promoter luciferase, 24 h; DMSO = 0%, 5 µM ipriflavone = 100% | activation, % at 6 µM | actives 66% (n = 1,900);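 active = mean activation above the mean of solvent-only control wells plus 3 SD, cut at about 22% in these data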;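 also: counterscreen of GAA850 promoter hits where activity marks nonselective or luminescence artifacts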
# FXN GAA850 conf: confirmation of GAA850 frataxin (FXN) promoter activators; shares compounds with GAA850 FXN act; HEK293 lucGAA850 FXN promoter luciferase reporter, 24 h; 100% = activation by SAHA; activation, % at 6 µM; actives 86% (n = 1,900); AID 588351;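 active = mean activation above a set limit taken from the primary screen, cut at about 8% in these data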;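 also: 0% = DMSO wells and 100% = 10 µM SAHA wells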
# * marks the source's active call; other numbers are inactive results; nt = no result shown.
SMILES,GAA850 FXN act,ABHD5-PLIN5 inh,Rad51 HR inh,HIF act,TAG inh,Hsp70 activator,GAA30 FXN cntr,FXN GAA850 conf
Cc1ccc(S(=O)(=O)Nc2cc3c4c(c2)CCC(=O)N4CCC3)cc1,3,2,nt,0,-17,nt,nt,nt
COc1cccc(C(=O)Nc2cc3c(cc2Cl)OCCCO3)c1,7.9*,-1,nt,3,nt,0,101*,32*
N#C/C(=C\c1ccccc1C(F)(F)F)C(=O)Nc1ccccc1,2,2,1,0,-2,0,nt,nt
CCCc1cc(C(=O)Nc2cccc(C(C)=O)c2)no1,25*,0,-2,3,1,0,76*,23*
O=C(CCCCCCC(=O)Nc1ccccc1)NO,88*,-1,-5,190*,37,nt,61*,97*
O=C(NC1=NN(c2ccccc2)CC1)Nc1ccccc1F,8.5*,3,8,2,8,nt,46*,18*
Cc1cc(C)n2cc(CSc3nnc(SCc4cn5c(C)cc(C)nc5n4)s3)nc2n1,nt,nt,-3,nt,nt,0,nt,nt
COc1cc2c(cc1OC)C1=C(C#N)CCC(=NC(=O)c3ccco3)N1CC2,7,-4,7,0,-8,1,nt,nt
Cc1cc(NC(=O)COC(=O)c2cc([N+](=O)[O-])ccc2N2CCOCC2)ccc1Br,-1,-11,nt,0,-18,nt,nt,nt
O=C(N/N=C/c1ccccn1)c1cc(-c2ccccc2)nc2ccccc12,7.7*,-2,nt,3,-3,nt,-118,-37
Oc1ccc(Nc2ccnc3cc(Cl)ccc23)cc1,10*,6,-6,-14,nt,nt,39*,11*
Cc1c(C(=O)N(C)C)sc2nc(-c3ccccn3)[nH]c(=O)c12,2,-3,nt,0,12,0,nt,nt
COc1cc(NC(=O)Nc2nnc([C@H]3C[C@H](O)[C@@H](CO)O3)s2)cc(OC)c1OC,1,1,nt,nt,2,nt,nt,nt
Cc1ccc(C2CC(c3ccco3)n3ncnc3N2)cc1 (stereo unspecified),11*,2,6,0,nt,0,12,6
O=C(NC(=S)NC1CCCCCC1)c1cncc(Br)c1,8.3*,-9,-1,3,-3,0,95*,33*
O=C(CSc1nc2ccc(Nc3nc(N4CCOCC4)nc(N4CCOCC4)n3)cc2s1)N1CCOCC1,2,-4,1,-1,nt,0,nt,nt
N#Cc1sc2nc(N3CCCCC3)c3c(c2c1N)CCCC3,7.6*,-13,2,0,22,0,18,17*
S=C(NCCc1cnc[nH]1)NC1CCCC1,0,-8,-9,-1,10,0,nt,nt
COc1cc2c(cc1OC)C1=C(C#N)CC/C(=N\S(=O)(=O)c3cccc(Cl)c3)N1CC2,8.2*,-4,2,-1,nt,0,27*,14*
CCCCn1cnc2c(SCc3ccccc3)nc(N)nc21,7,0,nt,nt,-26,nt,nt,nt
CC(NC(=O)CN1C(=O)NC2(CCCC2)C1=O)c1ccc2ccccc2c1 (stereo unspecified),2,-1,nt,nt,5,nt,nt,nt
O=C1NC(Cc2ccc(O)cc2)c2nc3cc(F)c(F)cc3c(=O)n2-c2cc3ccccc3cc21 (stereo unspecified),-5,-10,nt,nt,12,nt,nt,nt
CCOC(=O)c1c(NC(=O)c2cccnc2Cl)sc(C(=O)N(C)C)c1C,10*,1,-25,-1,nt,0,10,7
C=CCNC(=O)c1c(Br)cnn1-c1ccc(C)cc1,8.2*,0,-6,3,nt,0,105*,33*
Cc1ncc(N=Nc2ccccc2)c(-c2ccccc2)n1,0,-1,10,0,nt,0,nt,nt
SMILES,GAA850 FXN act,ABHD5-PLIN5 inh,Rad51 HR inh,HIF act,TAG inh,Hsp70 activator,GAA30 FXN cntr,FXN GAA850 conf
COc1cc(-c2cccc([C@H]3[C@@H]4C=CC[C@@H](C)[C@@H]4C(=O)N3Cc3ccccc3)c2)cc(OC)c1OC,-1,-6,nt,nt,-11,nt,nt,nt
CC(=O)Nc1ccc(S(=O)(=O)N(C)CC(=O)OC2CCCCC2=O)cc1 (stereo unspecified),2,-2,nt,nt,-3,nt,nt,nt
CCOCCCNC(=O)/C(C#N)=C/c1ccc([N+](=O)[O-])o1,11*,8,-42,1,99,0,-45,-12
CCC(=O)Nc1cccc(NC(=S)NC(=O)c2cc3ccccc3o2)c1,8.0*,9,24,1,-6,0,106*,34*
CCOc1cccc(Cc2c[nH]c(=O)[nH]c2=O)c1,0,-1,nt,nt,8,nt,nt,nt
O=C(Nc1nnc(SCc2ccc(F)cc2)s1)C1CC(=O)N(Cc2ccccc2)C1 (stereo unspecified),11*,1,9,0,nt,0,25*,12*
CCC(C)(C)n1nnnc1C(c1ccc(C)cc1)N(Cc1ccco1)Cc1cccs1 (stereo unspecified),8.3*,-6,-4,0,-99,0,6,8.8*
O=C1Nc2c(Cl)cc(Cl)cc2C1=O,-1,-9,nt,nt,4,nt,nt,nt
O=[N+]([O-])c1ccc(Sc2cccc3cccnc23)cc1,9.3*,-4,-3,2,nt,0,83*,30*
COc1ccc(NC(=O)C2(C)Cc3c(-c4ccc(NC(C)=O)cc4)ccnc3O2)cn1 (stereo unspecified),-3,0,nt,nt,11,nt,nt,nt
Cc1sc(NC(=O)C2C3CCC(O3)C2C(=O)O)nc1-c1ccc(CC(C)C)cc1 (stereo unspecified),13*,-11,-7,4,-2,0,62*,26*
CC(C)CNC(=O)c1ccccc1NC(=O)c1ccccc1N(C)S(=O)(=O)c1ccccc1,13*,3,-2,0,-1,-1,12,2
CC1(C(=O)NCCC#N)CCN1C(=O)c1ccccc1CCc1ccccc1 (stereo unspecified),0,4,nt,nt,-32,nt,nt,nt
O=C(NC1CCCCC1)C(=O)c1c[nH]c2ccccc12,8.3*,0,nt,4,-1,nt,85*,28*
COc1ccc(-c2nc3ccccc3s2)cc1NC(C)=O,8.4*,11,6,2,15,0,124*,40*
CCCn1c(C(C)Nc2nc(-c3ccc(Cl)c([N+](=O)[O-])c3)cs2)nc2ccccc21 (stereo unspecified),4,-10,nt,1,nt,nt,nt,nt
